The source made the active and inactive calls. The calls are words filed in the database; no cut-off is given here.
Experiments:
Nucleic Acid [1] = test: Ratio of drug level in brain to plasma in ICR mouse at 10 mg/kg, po after 1 hr by HPLC/MS/MS analysis; type: ADME, organism-based; parameters: dose 10 mg/kg, route oral
Nucleic Acid [2] = test: Ratio of drug level in brain to plasma in ICR mouse at 5 mg/kg, iv after 0.083 hrs by HPLC/MS/MS analysis; type: ADME, organism-based; parameters: dose 5 mg/kg, route intravenous
[3] = Plasma concentration in ICR mouse at 10 mg/kg, po after 4 hrs by HPLC/MS/MS analysis; type: ADME, organism-based; parameters: dose 10 mg/kg, route oral
[4] = Plasma concentration in ICR mouse at 5 mg/kg, iv after 0.25 hrs by HPLC/MS/MS analysis; type: ADME, organism-based; parameters: dose 5 mg/kg, route intravenous
[5] = Plasma concentration in ICR mouse at 5 mg/kg, iv after 1 hr by HPLC/MS/MS analysis; type: ADME, organism-based; parameters: dose 5 mg/kg, route intravenous
[6] = Drug level in ICR mouse brain at 10 mg/kg, po after 0.5 hrs by HPLC/MS/MS analysis; type: ADME, organism-based; parameters: dose 10 mg/kg, route oral; conditions: read-out: Drug uptake
[7] = Plasma concentration in ICR mouse at 10 mg/kg, po after 1 hr by HPLC/MS/MS analysis; type: ADME, organism-based; parameters: dose 10 mg/kg, route oral
Nucleic Acid [8] = test: Ratio of drug level in brain to plasma in ICR mouse at 5 mg/kg, iv after 0.25 hrs by HPLC/MS/MS analysis; type: ADME, organism-based; parameters: dose 5 mg/kg, route intravenous
[9] = Cmax in ICR mouse at 10 mg/kg, po; type: ADME, organism-based; parameters: dose 10 mg/kg, route oral; conditions: in vivo
Outline: (§1)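 ICR mice given drug intravenously at 5 mg/kg or orally at 10 mg/kg. Parameters are taken from the plasma concentration–time profile: AUC(0–t), AUC(0–∞), MRT, Cmax and bioavailability.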

[10] = Plasma concentration in ICR mouse at 5 mg/kg, iv after 4 hrs by HPLC/MS/MS analysis; type: ADME, organism-based; parameters: dose 5 mg/kg, route intravenous
[11] = Drug level in ICR mouse brain at 10 mg/kg, po after 0.25 hrs by HPLC/MS/MS analysis; type: ADME, organism-based; parameters: dose 10 mg/kg, route oral; conditions: read-out: Drug uptake
[12] = Drug level in ICR mouse brain at 10 mg/kg, po after 2 hrs by HPLC/MS/MS analysis; type: ADME, organism-based; parameters: dose 10 mg/kg, route oral; conditions: read-out: Drug uptake
[13] = Plasma concentration in ICR mouse at 5 mg/kg, iv after 2 hrs by HPLC/MS/MS analysis; type: ADME, organism-based; parameters: dose 5 mg/kg, route intravenous
[14] = Drug level in ICR mouse brain at 10 mg/kg, po after 0.083 hrs by HPLC/MS/MS analysis; type: ADME, organism-based; parameters: dose 10 mg/kg, route oral; conditions: read-out: Drug uptake
[15] = Drug level in ICR mouse brain at 5 mg/kg, iv after 2 hrs by HPLC/MS/MS analysis; type: ADME, organism-based; parameters: dose 5 mg/kg, route intravenous; conditions: read-out: Drug uptake
[16] = Plasma concentration in ICR mouse at 5 mg/kg, iv after 6 hrs by HPLC/MS/MS analysis; type: ADME, organism-based; parameters: dose 5 mg/kg, route intravenous
[17] = Plasma concentration in ICR mouse at 5 mg/kg, iv after 0.5 hrs by HPLC/MS/MS analysis; type: ADME, organism-based; parameters: dose 5 mg/kg, route intravenous
[18] = AUC (0 to t) in ICR mouse at 10 mg/kg, po; type: ADME, organism-based; parameters: dose 10 mg/kg, route oral; conditions: plasma; outline: as §1
[19] = Drug level in ICR mouse brain at 5 mg/kg, iv after 0.083 hrs by HPLC/MS/MS analysis; type: ADME, organism-based; parameters: dose 5 mg/kg, route intravenous; conditions: read-out: Drug uptake
[20] = Mean residence time (0 to infinity) in ICR mouse at 10 mg/kg, po; type: ADME, organism-based; parameters: dose 10 mg/kg, route oral; conditions: in vivo; outline: as §1
[21] = Tmax in ICR mouse at 10 mg/kg, po; type: ADME, organism-based; parameters: dose 10 mg/kg, route oral; conditions: in vivo
[22] = Oral bioavailability ICR mouse at 10 mg/kg; type: ADME, organism-based; conditions: in vivo; outline: as §1
[23] = Plasma concentration in ICR mouse at 5 mg/kg, iv after 0.083 hrs by HPLC/MS/MS analysis; type: ADME, organism-based; parameters: dose 5 mg/kg, route intravenous
[24] = Plasma concentration in ICR mouse at 10 mg/kg, po after 0.25 hrs by HPLC/MS/MS analysis; type: ADME, organism-based; parameters: dose 10 mg/kg, route oral
Nucleic Acid [25] = test: Ratio of drug level in brain to plasma in ICR mouse at 10 mg/kg, po after 0.5 hrs by HPLC/MS/MS analysis; type: ADME, organism-based; parameters: dose 10 mg/kg, route oral
[26] = Mean residence time (0 to infinity) in ICR mouse at 5 mg/kg, iv; type: ADME, organism-based; parameters: dose 5 mg/kg, route intravenous; conditions: in vivo; outline: as §1
[27] = AUC (0 to infinity) in ICR mouse at 5 mg/kg, iv; type: ADME, organism-based; parameters: time infinity, dose 5 mg/kg, route intravenous; conditions: plasma; outline: as §1
Rattus norvegicus [28] = test: Antiinflammatory activity in Wistar albino rat assessed as inhibition of carrageenan-induced paw edema at 30 mg/kg intragastrically administered 1 hr before carrageenan challenge measured after 1 to 24 hrs post carrageenan challenge by plethysmometer; type: functional, organism-based
Outline: (§2)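 Male Wistar albino rats, 140–160 g, eight per group, dosed i.g. as a suspension in 0.5% CMC; controls get 0.5% CMC only. 1 h later, 0.1 ml of 0.1% carrageenan in 0.9% NaCl is injected into the sub-plantar region of the right hind paw. Paw volume is read by plethysmometer hourly to 6 h and at 24 h. Inhibition (%) = (Vc − Vt)/Vc × 100 on mean volume increase; mean ± SEM.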

Rattus norvegicus [29] = test: Antiinflammatory activity in Wistar albino rat assessed as inhibition of carrageenan-induced paw edema at 33.6 mg/kg, ig administered 1 hr before carrageenan challenge measured after 1 to 24 hrs post carrageenan challenge by plethysmometer; type: functional, organism-based; outline: as §2
[30] = Plasma concentration in ICR mouse at 5 mg/kg, iv after 8 hrs by HPLC/MS/MS analysis; type: ADME, organism-based; parameters: dose 5 mg/kg, route intravenous
[31] = Drug level in ICR mouse brain at 5 mg/kg, iv after 0.25 hrs by HPLC/MS/MS analysis; type: ADME, organism-based; parameters: dose 5 mg/kg, route intravenous; conditions: read-out: Drug uptake
[32] = AUC (0 to t) in ICR mouse at 5 mg/kg, iv; type: ADME, organism-based; parameters: dose 5 mg/kg, route intravenous; conditions: plasma; outline: as §1
[33] = Tmax in ICR mouse at 5 mg/kg, iv; type: ADME, organism-based; parameters: dose 5 mg/kg, route intravenous; conditions: in vivo
[34] = Cmax in ICR mouse at 5 mg/kg, iv; type: ADME, organism-based; parameters: dose 5 mg/kg, route intravenous; conditions: in vivo; outline: as §1
Nucleic Acid [35] = test: Ratio of drug level in brain to plasma in ICR mouse at 5 mg/kg, iv after 2 hrs by HPLC/MS/MS analysis; type: ADME, organism-based; parameters: dose 5 mg/kg, route intravenous
[36] = Drug level in ICR mouse brain at 5 mg/kg, iv after 1 hr by HPLC/MS/MS analysis; type: ADME, organism-based; parameters: dose 5 mg/kg, route intravenous; conditions: read-out: Drug uptake
Nucleic Acid [37] = test: Ratio of drug level in brain to plasma in ICR mouse at 10 mg/kg, po after 0.25 hrs by HPLC/MS/MS analysis; type: ADME, organism-based; parameters: dose 10 mg/kg, route oral
Nucleic Acid [38] = test: Ratio of drug level in brain to plasma in ICR mouse at 5 mg/kg, iv after 0.5 hrs by HPLC/MS/MS analysis; type: ADME, organism-based; parameters: dose 5 mg/kg, route intravenous
[39] = Drug level in ICR mouse brain at 5 mg/kg, iv after 0.5 hrs by HPLC/MS/MS analysis; type: ADME, organism-based; parameters: dose 5 mg/kg, route intravenous; conditions: read-out: Drug uptake
[40] = AUC (0 to infinity) in ICR mouse at 10 mg/kg, po; type: ADME, organism-based; parameters: time infinity, dose 10 mg/kg, route oral; conditions: plasma; outline: as §1
[41] = Drug level in ICR mouse brain at 10 mg/kg, po after 4 hrs by HPLC/MS/MS analysis; type: ADME, organism-based; parameters: dose 10 mg/kg, route oral; conditions: read-out: Drug uptake
[42] = Plasma concentration in ICR mouse at 10 mg/kg, po after 8 hrs by HPLC/MS/MS analysis; type: ADME, organism-based; parameters: dose 10 mg/kg, route oral
[43] = Plasma concentration in ICR mouse at 10 mg/kg, po after 0.5 hrs by HPLC/MS/MS analysis; type: ADME, organism-based; parameters: dose 10 mg/kg, route oral
[44] = Plasma concentration in ICR mouse at 10 mg/kg, po after 0.083 hrs by HPLC/MS/MS analysis; type: ADME, organism-based; parameters: dose 10 mg/kg, route oral
[45] = Plasma concentration in ICR mouse at 10 mg/kg, po after 6 hrs by HPLC/MS/MS analysis; type: ADME, organism-based; parameters: dose 10 mg/kg, route oral

CC(C)Cc1ccc([C@H](C)C(=O)O)cc1 [DEXIBUPROFEN]
BPR (Nucleic Acid [1]): 0.031 mL/g | BPR (Nucleic Acid [2]): 0.037 mL/g | concentration at 4 h [3]: 5260 ng/mL | concentration at 0.25 h [4]: 19400 ng/mL | concentration at 1 h [5]: 9960 ng/mL | concentration at 0.5 h [6]: 1130 ng/g | concentration at 1 h [7]: 24000 ng/mL | BPR (Nucleic Acid [8]): 0.032 mL/g | Cmax [9]: 52100 ng/mL | concentration at 4 h [10]: 927 ng/mL | concentration at 0.25 h [11]: 999 ng/g | concentration at 2 h [12]: 340 ng/g | concentration at 2 h [13]: 3930 ng/mL | concentration at 0.083 h [14]: 1340 ng/g | concentration at 2 h [15]: 123 ng/g | concentration at 6 h [16]: 334 ng/mL | concentration at 0.5 h [17]: 19800 ng/mL | AUC(0-t) [18]: 81100 ng·h/mL | concentration at 0.083 h [19]: 1260 ng/g | MRT inf [20]: 101 min | Tmax [21]: 4.8 min | bioavailability [22]: 118% | concentration at 0.083 h [23]: 34600 ng/mL | concentration at 0.25 h [24]: 33600 ng/mL | BPR (Nucleic Acid [25]): 0.033 mL/g | MRT inf [26]: 76.8 min | AUC(0-inf) [27]: 34500 ng·h/mL | inhibition (Rattus norvegicus [28]): Active | inhibition (Rattus norvegicus [29]): Active | concentration at 8 h [30]: 354 ng/mL | concentration at 0.25 h [31]: 598 ng/g | AUC(0-t) [32]: 33900 ng·h/mL | Tmax [33]: 4.8 min | Cmax [34]: 34600 ng/mL | BPR (Nucleic Acid [35]): 0.031 mL/g | concentration at 1 h [36]: 251 ng/g | BPR (Nucleic Acid [37]): 0.029 mL/g | BPR (Nucleic Acid [38]): 0.032 mL/g | concentration at 0.5 h [39]: 613 ng/g | AUC(0-inf) [40]: 81600 ng·h/mL | concentration at 4 h [41]: 127 ng/g | concentration at 8 h [42]: 336 ng/mL | concentration at 0.5 h [43]: 34400 ng/mL | concentration at 0.083 h [44]: 52100 ng/mL | concentration at 6 h [45]: 1070 ng/mL

— ChEMBL document CHEMBL1944509, “Methyl-monofluorination of ibuprofen selectively increases its inhibitory activity toward cyclooxygenase-1 leading to enhanced analgesic activity and reduced gastric damage in vivo” (Bioorg Med Chem Lett, 2011)
